{"source": "ChEMBL document CHEMBL4350999", "about": "“Enhanced tumor retention of NTSR1-targeted agents by employing a hydrophilic cysteine cathepsin inhibitor” (Eur J Med Chem, 2019)", "key": {"[1]": {"test": "Drug excretion in SCID mouse xenografted with human HT-29 cells at 0.37 MBq/mouse, iv measured at 4 hrs using 177Lu labelled compound by gamma counter analysis", "assay_type": "ADME, organism-based", "settings": "in vivo", "procedure,_shortened": "(§1)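 Female SCID mice bearing s.c. flank HT-29 xenografts (5 × 10^6 cells in Matrigel, ~80 mm3). Given 10 μCi (0.37 MBq) 177Lu conjugate i.v. by tail vein; groups sacrificed at 4, 24, 72 h. Tissues weighed and gamma-counted as %ID/g, excretion as %ID; n = 5, mean ± SD. Blocking arms: colchicine 1 mg/kg i.p. beforehand, or D-lysine 40 mg/kg co-injected.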"}, "[2]": {"test": "Drug uptake in blood of SCID mouse xenografted with human HT-29 cells at 0.37 MBq/mouse, iv measured at 4 hrs using 177Lu labelled compound by gamma counter analysis", "assay_type": "ADME, organism-based", "settings": "in vivo", "procedure,_shortened": "as §1"}, "[3]": {"test": "Drug uptake in lung of SCID mouse xenografted with human HT-29 cells at 0.37 MBq/mouse, iv measured at 4 hrs using 177Lu labelled compound by gamma counter analysis", "assay_type": "ADME, organism-based", "settings": "in vivo", "procedure,_shortened": "(§2)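 Female SCID mice (5 weeks) bore s.c. flank xenografts of HT-29 cells (5 × 10^6 in Matrigel), used at about 80 mm3 (two weeks) and randomized. Each mouse received 10 μCi (0.37 MBq) of HPLC-purified 177Lu-conjugate via tail vein. Tissues were excised, weighed and gamma-counted, expressed as %ID/g; mean ± SD, n = 5.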"}, "[4]": {"test": "Drug uptake in stomach of SCID mouse xenografted with human HT-29 cells at 0.37 MBq/mouse, iv measured at 4 hrs using 177Lu labelled compound by gamma counter analysis", "assay_type": "ADME, organism-based", "settings": "in vivo", "procedure,_shortened": "(§3)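 Female SCID mice (5 weeks old) received s.c. flank HT-29 cells (5 × 10^6 in Matrigel). At ~80 mm3, two weeks later, mice were randomized and given 10 μCi (0.37 MBq) of purified 177Lu conjugate i.v. by tail vein. Mice were killed at 4, 24 or 72 h. Tissues were weighed and gamma counted as %ID/g, mean ± SD, n = 5. Tumor-to-tissue ratios were calculated.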"}, "[5]": {"test": "Drug uptake in spleen of SCID mouse xenografted with human HT-29 cells at 0.37 MBq/mouse, iv measured at 4 hrs using 177Lu labelled compound by gamma counter analysis", "assay_type": "ADME, organism-based", "settings": "in vivo", "procedure,_shortened": "as §3"}, "[6]": {"test": "Drug uptake in large intestine of SCID mouse xenografted with human HT-29 cells at 0.37 MBq/mouse, iv measured at 4 hrs using 177Lu labelled compound by gamma counter analysis", "assay_type": "ADME, organism-based", "settings": "in vivo", "procedure,_shortened": "as §2"}, "[7]": {"test": "Drug uptake in kidney of SCID mouse xenografted with human HT-29 cells at 0.37 MBq/mouse, iv measured at 4 hrs using 177Lu labelled compound by gamma counter analysis", "assay_type": "ADME, organism-based", "settings": "in vivo", "procedure,_shortened": "as §2"}, "[8]": {"test": "Drug uptake in bone of SCID mouse xenografted with human HT-29 cells at 0.37 MBq/mouse, iv measured at 4 hrs using 177Lu labelled compound by gamma counter analysis", "assay_type": "ADME, organism-based, Bone element", "settings": "in vivo", "procedure,_shortened": "as §2"}, "[9]": {"test": "Drug uptake in heart of SCID mouse xenografted with human HT-29 cells at 0.37 MBq/mouse, iv measured at 24 hrs using 177Lu labelled compound by gamma counter analysis", "assay_type": "ADME, organism-based", "settings": "in vivo", "procedure,_shortened": "as §2"}, "[10]": {"test": "Drug uptake in brain of SCID mouse xenografted with human HT-29 cells at 0.37 MBq/mouse, iv measured at 4 hrs using 177Lu labelled compound by gamma counter analysis", "assay_type": "ADME, organism-based", "settings": "in vivo", "procedure,_shortened": "as §2"}, "[11]": {"test": "Drug uptake in lung of SCID mouse xenografted with human HT-29 cells at 0.37 MBq/mouse, iv measured at 24 hrs using 177Lu labelled compound by gamma counter analysis", "assay_type": "ADME, organism-based", "settings": "in vivo", "procedure,_shortened": "as §2"}, "[12]": {"test": "Drug uptake in blood of SCID mouse xenografted with human HT-29 cells at 0.37 MBq/mouse, iv measured at 24 hrs using 177Lu labelled compound by gamma counter analysis", "assay_type": "ADME, organism-based", "settings": "in vivo", "procedure,_shortened": "as §1"}, "[13]": {"test": "Drug uptake in stomach of SCID mouse xenografted with human HT-29 cells at 0.37 MBq/mouse, iv measured at 24 hrs using 177Lu labelled compound by gamma counter analysis", "assay_type": "ADME, organism-based", "settings": "in vivo", "procedure,_shortened": "as §3"}, "[14]": {"test": "Drug uptake in muscle of SCID mouse xenografted with human HT-29 cells at 0.37 MBq/mouse, iv measured at 24 hrs using 177Lu labelled compound by gamma counter analysis", "assay_type": "ADME, organism-based, Muscle tissue", "settings": "in vivo", "procedure,_shortened": "as §2"}, "[15]": {"test": "Drug uptake in brain of SCID mouse xenografted with human HT-29 cells at 0.37 MBq/mouse, iv measured at 24 hrs using 177Lu labelled compound by gamma counter analysis", "assay_type": "ADME, organism-based", "settings": "in vivo", "procedure,_shortened": "as §2"}, "[16]": {"test": "Drug excretion in SCID mouse xenografted with human HT-29 cells at 0.37 MBq/mouse, iv measured at 24 hrs using 177Lu labelled compound by gamma counter analysis", "assay_type": "ADME, organism-based", "settings": "in vivo", "procedure,_shortened": "as §1"}, "[17]": {"test": "Drug uptake in heart of SCID mouse xenografted with human HT-29 cells at 0.37 MBq/mouse, iv measured at 72 hrs using 177Lu labelled compound by gamma counter analysis", "assay_type": "ADME, organism-based", "settings": "in vivo", "procedure,_shortened": "as §2"}, "[18]": {"test": "Drug uptake in lung of SCID mouse xenografted with human HT-29 cells at 0.37 MBq/mouse, iv measured at 72 hrs using 177Lu labelled compound by gamma counter analysis", "assay_type": "ADME, organism-based", "settings": "in vivo", "procedure,_shortened": "as §2"}, "[19]": {"test": "Drug uptake in liver of SCID mouse xenografted with human HT-29 cells at 0.37 MBq/mouse, iv measured at 72 hrs using 177Lu labelled compound by gamma counter analysis", "assay_type": "ADME, organism-based", "settings": "in vivo", "procedure,_shortened": "as §2"}, "[20]": {"test": "Drug uptake in pancreas of SCID mouse xenografted with human HT-29 cells at 0.37 MBq/mouse, iv measured at 72 hrs using 177Lu labelled compound by gamma counter analysis", "assay_type": "ADME, organism-based", "settings": "in vivo", "procedure,_shortened": "as §2"}, "[21]": {"test": "Drug uptake in spleen of SCID mouse xenografted with human HT-29 cells at 0.37 MBq/mouse, iv measured at 72 hrs using 177Lu labelled compound by gamma counter analysis", "assay_type": "ADME, organism-based", "settings": "in vivo", "procedure,_shortened": "as §3"}, "[22]": {"test": "Drug uptake in small intestine of SCID mouse xenografted with human HT-29 cells at 0.37 MBq/mouse, iv measured at 72 hrs using 177Lu labelled compound by gamma counter analysis", "assay_type": "ADME, organism-based", "settings": "in vivo", "procedure,_shortened": "as §2"}, "[23]": {"test": "Drug uptake in large intestine of SCID mouse xenografted with human HT-29 cells at 0.37 MBq/mouse, iv measured at 72 hrs using 177Lu labelled compound by gamma counter analysis", "assay_type": "ADME, organism-based", "settings": "in vivo", "procedure,_shortened": "as §2"}, "[24]": {"test": "Drug uptake in kidney of SCID mouse xenografted with human HT-29 cells at 0.37 MBq/mouse, iv measured at 72 hrs using 177Lu labelled compound by gamma counter analysis", "assay_type": "ADME, organism-based", "settings": "in vivo", "procedure,_shortened": "as §2"}, "[25]": {"test": "Drug uptake in muscle of SCID mouse xenografted with human HT-29 cells at 0.37 MBq/mouse, iv measured at 72 hrs using 177Lu labelled compound by gamma counter analysis", "assay_type": "ADME, organism-based, Muscle tissue", "settings": "in vivo", "procedure,_shortened": "as §2"}, "[26]": {"test": "Drug uptake in brain of SCID mouse xenografted with human HT-29 cells at 0.37 MBq/mouse, iv measured at 72 hrs using 177Lu labelled compound by gamma counter analysis", "assay_type": "ADME, organism-based", "settings": "in vivo", "procedure,_shortened": "as §2"}, "[27]": {"test": "Drug uptake in SCID mouse xenografted with human HT-29 cells assessed as tumour retention level at 0.37 MBq/mouse, iv measured at 72 hrs using 177Lu labelled compound by gamma counter analysis", "assay_type": "ADME, organism-based", "settings": "in vivo", "procedure,_shortened": "as §1"}, "[28]": {"test": "Drug excretion in SCID mouse xenografted with human HT-29 cells at 0.37 MBq/mouse, iv measured after 72 hrs using 177Lu labelled compound", "assay_type": "ADME, organism-based", "settings": "in vivo", "procedure,_shortened": "as §1"}, "[29]": {"test": "Octanol-PBS buffer distribution coefficient, log D of 177Lu labelled compound at pH 7.4 by radiometric analysis", "assay_type": "physicochemical", "procedure,_shortened": "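177Lu conjugate partitioned between 1-octanol and PBS pH 7.4. 100 μL aliquots from each layer were gamma counted, and LogD7.4 was calculated from the counts.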"}}, "data": [{"molecule": "Cc1cc(O)cc(C)c1C[C@H](NC(=O)[C@@H]1CCCN1C(=O)[C@H](CCCNC(=N)N)NC(=O)[C@H](CCCNC(=N)N)N(C)C(=O)[C@@H]1CCCN1C(=O)[C@H](CCCCN)NC(=O)[C@@H](CO)NC(=O)[C@@H](CO)NC(=O)[C@@H](CO)NC(=O)[C@H](Cc1cn(CCNC(=O)[C@H](CCCNC(=N)N)NC(=O)[C@H](CC(C)C)NC(=O)C2OC2C(=O)O)nn1)NC(=O)CN1CCN(CC(=O)O)CCN(CC(=O)O)CCN(CC(=O)O)CC1)C(=O)N[C@H](C(=O)N[C@@H](CC(C)C)C(=O)O)C(C)(C)C", "note": "(some centres undefined)", "values": [{"measurement": "Drug excretion", "setting": "[1]", "value": 70, "unit": "%ID"}, {"measurement": "Drug uptake", "setting": "[2]", "value": 0.02, "unit": "% ID/g"}, {"measurement": "Drug uptake", "setting": "[3]", "value": 0.53, "unit": "% ID/g"}, {"measurement": "Drug uptake", "setting": "[4]", "value": 0.34, "unit": "% ID/g"}, {"measurement": "Drug uptake", "setting": "[5]", "value": 1.4, "unit": "% ID/g"}, {"measurement": "Drug uptake", "setting": "[6]", "value": 1.2, "unit": "% ID/g"}, {"measurement": "Drug uptake", "setting": "[7]", "value": 67, "unit": "% ID/g"}, {"measurement": "Drug uptake", "setting": "[8]", "value": 0.8, "unit": "% ID/g"}, {"measurement": "Drug uptake", "setting": "[9]", "value": 0.08, "unit": "% ID/g"}, {"measurement": "Drug uptake", "setting": "[10]", "value": 0.01, "unit": "% ID/g"}, {"measurement": "Drug uptake", "setting": "[11]", "value": 0.45, "unit": "% ID/g"}, {"measurement": "Drug uptake", "setting": "[12]", "value": 0.01, "unit": "% ID/g"}, {"measurement": "Drug uptake", "setting": "[13]", "value": 0.33, "unit": "% ID/g"}, {"measurement": "Drug uptake", "setting": "[14]", "value": 0.04, "unit": "% ID/g"}, {"measurement": "Drug uptake", "setting": "[15]", "value": 0.02, "unit": "% ID/g"}, {"measurement": "Drug excretion", "setting": "[16]", "value": 69, "unit": "%ID"}, {"measurement": "Drug uptake", "setting": "[17]", "value": 0.04, "unit": "% ID/g"}, {"measurement": "Drug uptake", "setting": "[18]", "value": 0.3, "unit": "% ID/g"}, {"measurement": "Drug uptake", "setting": "[19]", "value": 0.67, "unit": "% ID/g"}, {"measurement": "Drug uptake", "setting": "[20]", "value": 0.15, "unit": "% ID/g"}, {"measurement": "Drug uptake", "setting": "[21]", "value": 1.9, "unit": "% ID/g"}, {"measurement": "Drug uptake", "setting": "[22]", "value": 2.3, "unit": "% ID/g"}, {"measurement": "Drug uptake", "setting": "[23]", "value": 0.73, "unit": "% ID/g"}, {"measurement": "Drug uptake", "setting": "[24]", "value": 46, "unit": "% ID/g"}, {"measurement": "Drug uptake", "setting": "[25]", "value": 0.03, "unit": "% ID/g"}, {"measurement": "Drug uptake", "setting": "[26]", "value": 0.02, "unit": "% ID/g"}, {"measurement": "Drug uptake", "setting": "[27]", "value": 3.9, "unit": "% ID/g"}, {"measurement": "Drug excretion", "setting": "[28]", "value": 80.8, "unit": "%ID"}, {"measurement": "logD", "setting": "[29]", "value": -3.78}]}]}
